Structures can show the parent of a compound that is named as a salt.
Key:
Escherichia coli [1] = assay: Inhibition of Escherichia coli MurA assessed as residual activity at 100 uM using UNAG and PEP as substrate preincubated for 30 mins in presence of UNAG followed by PEP addition and measured after 15 mins in presence of 5 mM cysteine by malachite green colorimetric assay relative to control; conditions: time 45.0 min
Procedure, shortened: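 MurA from E. coli, with the enzyme diluted in Hepes pH 7.8 containing cysteine (15 mM in buffer, giving 5 mM in incubation). Preincubated with UNAG and compound for 30 min at 37 °C, then PEP added and reacted 15 min at 37 °C. Phosphate read by malachite green at 650 nm. Duplicates; residual activity is versus DMSO control.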

[2] = biological target: Cathepsin B (Homo sapiens) (UniProt P07858); assay: Inhibition of recombinant cathepsin B (unknown origin) exopeptidase activity expressed in Escherichia coli assessed as residual activity at 100 uM using Abz-GIVRAK(Dnp)-OH as substrate preincubated for 30 mins under shaking in presence of 5 mM cysteine followed by substrate addition relative to control
[3] = biological target: Cathepsin B (Homo sapiens) (UniProt P07858); assay: Inhibition of recombinant cathepsin B (unknown origin) endopeptidase activity expressed in Escherichia coli assessed as residual activity at 100 uM using Z-RR-AMC as substrate preincubated for 30 mins under shaking in presence of 5 mM cysteine followed by substrate addition relative to control
[4] = Inhibition of recombinant cathepsin X (unknown origin) expressed in Pichia pastoris assessed as residual activity at 100 uM using Abz-Fek(Dnp)-OH as substrate preincubated for 30 mins under shaking in presence of 5 mM cysteine followed by substrate addition relative to control; conditions: Homo sapiens
Staphylococcus aureus = assay: Inhibition of Staphylococcus aureus MurA expressed in Escherichia coli assessed as residual activity at 100 uM using UNAG and PEP as substrate preincubated for 30 mins in presence of UNAG followed by PEP addition and measured after 15 mins by malachite green colorimetric assay relative to control; conditions: time 45.0 min
Escherichia coli [5] = assay: Inhibition of Escherichia coli MurA assessed as residual activity at 100 uM using UNAG and PEP as substrate preincubated for 30 mins in presence of UNAG followed by PEP addition and measured after 15 mins by malachite green colorimetric assay relative to control; conditions: time 45.0 min
[6] = Inhibition of Escherichia coli MurA using UNAG and PEP as substrate preincubated for 30 mins in presence of UNAG followed by PEP addition and measured after 15 mins by malachite green colorimetric assay
Procedure, shortened: (§1)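 IC50 from MurA (E. coli or S. aureus) residual activities at seven compound concentrations. Conditions: 30 min preincubation with UNAG at 37 °C, then PEP, 15 min at 37 °C, in 50 mM Hepes pH 7.8, 0.005% Triton X-114 and 5% DMSO. Malachite green read at 650 nm. Values are means of duplicates.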

Escherichia coli [7] = assay: Inhibition of Escherichia coli MurA assessed as residual activity at 1 mM using UNAG and PEP as substrate preincubated for 30 mins in presence of UNAG followed by PEP addition and measured after 15 mins by malachite green colorimetric assay relative to control; conditions: time 45.0 min
[8] = Inhibition of Staphylococcus aureus MurA expressed in Escherichia coli using UNAG and PEP as substrate preincubated for 30 mins in presence of UNAG followed by PEP addition and measured after 15 mins by malachite green colorimetric assay; procedure, shortened: as §1
Escherichia coli [9] = assay: Inhibition of Escherichia coli MurA assessed as residual activity at 250 uM using UNAG and PEP as substrate preincubated for 30 mins in presence of UNAG followed by PEP addition and measured after 15 mins by malachite green colorimetric assay relative to control; conditions: time 45.0 min
[10] = Drug degradation in pH 7.4 PBS buffer at 100 uM measured up to 24 hrs by LC-MS/MS analysis; format: physicochemical; conditions: pH 7.4, 24 h
Escherichia coli [11] = assay: Inhibition of Escherichia coli MurA assessed as residual activity at 25 uM using UNAG and PEP as substrate preincubated for 30 mins in presence of UNAG followed by PEP addition and measured after 15 mins by malachite green colorimetric assay relative to control

## C/C=C/C#N
Escherichia coli [1]
  Activity: 100%
[2]
  Activity: 87%
[3]
  Activity: 100%
[4]
  Activity: 90%
Staphylococcus aureus
  Activity: 97%
Escherichia coli [5]
  Activity: 100%

## COc1ccc(N=C=S)cc1
[6]
  IC50: 45 µM
Escherichia coli [1]
  Activity: 94%
[2]
  Activity: 99%
[3]
  Activity: 100%
[4]
  Activity: 55%
Staphylococcus aureus
  Activity: 91%
Escherichia coli [5]
  Activity: 33%

## C=CC(=O)Nc1cc(C(F)(F)F)cc(C(F)(F)F)c1
[6]
  IC50: 164 µM
Escherichia coli [1]
  Activity: 100%
[4]
  Activity: 92%
Staphylococcus aureus
  Activity: 72%
Escherichia coli [7]
  Activity: 86%

## C=CS(=O)(=O)c1ccccc1 [(ETHENYLSULFONYL)BENZENE]
[8]
  IC50: 34 µM
[6]
  IC50: 15 µM
Escherichia coli [1]
  Activity: 96%
[2]
  Activity: 87%
[3]
  Activity: 100%
[4]
  Activity: 93%
Staphylococcus aureus
  Activity: 30%
Escherichia coli [5]
  Activity: 12%

## CC#CC(=O)OCC
Escherichia coli [1]
  Activity: 100%
[2]
  Activity: 84%
[3]
  Activity: 96%
[4]
  Activity: 96%
Staphylococcus aureus
  Activity: 91%
Escherichia coli [5]
  Activity: 82%

## O=C(CCl)N1CCC(Cc2ccccc2)CC1
Escherichia coli [1]
  Activity: 99%
[3]
  Activity: 78%
Staphylococcus aureus
  Activity: 55%

## CCOC(=O)C#Cc1ccccc1
Escherichia coli [1]
  Activity: 99%
[2]
  Activity: 70%
[3]
  Activity: 85%
[4]
  Activity: 92%
Staphylococcus aureus
  Activity: 67%
Escherichia coli [5]
  Activity: 75%

## CCOC(=O)C#CC(F)(F)F
[8]
  IC50: 47 µM
[6]
  IC50: 24 µM
Escherichia coli [1]
  Activity: 98%
[2]
  Activity: 89%
[3]
  Activity: 100%
Escherichia coli [9]
  Activity: 100%
[4]
  Activity: 99%
Staphylococcus aureus
  Activity: 31%
Escherichia coli [5]
  Activity: 15%

## O=C1C=CC(=O)N1Cc1ccccc1
[8]
  IC50: 1.04 µM
[6]
  IC50: 0.565 µM
Escherichia coli [1]
  Activity: 99%
[2]
  Activity: 87%
[3]
  Activity: 100%
[4]
  Activity: 96%
Staphylococcus aureus
  Activity: 0%
Escherichia coli [5]
  Activity: 2%

## O=C(CBr)c1ccccc1
Escherichia coli [1]
  Activity: 94%
[2]
  Activity: 27%
[3]
  Activity: 83%
[4]
  Activity: 75%
Staphylococcus aureus
  Activity: 7%
Escherichia coli [5]
  Activity: 2%

## COc1cc(NC(=O)CCl)cc(OC)c1
Escherichia coli [1]
  Activity: 96%
[2]
  Activity: 87%
[3]
  Activity: 90%
[4]
  Activity: 84%
Staphylococcus aureus
  Activity: 52%
Escherichia coli [5]
  Activity: 61%

## COc1ccccc1C(=O)CBr
[8]
  IC50: 1.82 µM
[6]
  IC50: 0.384 µM
Escherichia coli [1]
  Activity: 100%
[2]
  Activity: 55%
[3]
  Activity: 90%
[4]
  Activity: 74%
Staphylococcus aureus
  Activity: 4%
Escherichia coli [5]
  Activity: 3%

## COc1cc2c(cc1OC)CN(C(=O)CCl)CC2
[8]
  IC50: 171 µM
[6]
  IC50: 141 µM
Escherichia coli [1]
  Activity: 98%
[4]
  Activity: 97%
Staphylococcus aureus
  Activity: 54%
Escherichia coli [5]
  Activity: 61%

## O=c1[nH]sc2ccccc12
[8]
  IC50: 0.926 µM
[6]
  IC50: 1.1 µM
Escherichia coli [1]
  Activity: 99%
[2]
  Activity: 96%
[3]
  Activity: 100%
[4]
  Activity: 100%
Staphylococcus aureus
  Activity: 0%
Escherichia coli [5]
  Activity: 2%

## COC(=O)/C=C/C(=O)OC [DIMETHYL FUMARATE]
[6]
  IC50: 172 µM
Escherichia coli [1]
  Activity: 90%
[2]
  Activity: 100%
[3]
  Activity: 100%
[4]
  Activity: 89%
Staphylococcus aureus
  Activity: 82%
Escherichia coli [7]
  Activity: 88%
Escherichia coli [5]
  Activity: 50%

## N#C/C=C/C(F)(F)F
[6]
  IC50: 95 µM
Escherichia coli [1]
  Activity: 100%
[2]
  Activity: 88%
[3]
  Activity: 100%
[4]
  Activity: 86%
Staphylococcus aureus
  Activity: 81%
Escherichia coli [7]
  Activity: 100%
Escherichia coli [5]
  Activity: 47%

## O=C(CCl)Nc1cc(C(F)(F)F)cc(C(F)(F)F)c1
[8]
  IC50: 100 µM
[6]
  IC50: 75 µM
Escherichia coli [1]
  Activity: 80%
[3]
  Activity: 75%
[4]
  Activity: 96%
Staphylococcus aureus
  Activity: 96%

## O=C(CCl)Nc1ccccc1
Escherichia coli [1]
  Activity: 95%
[2]
  Activity: 88%
[3]
  Activity: 100%
[4]
  Activity: 99%
Staphylococcus aureus
  Activity: 59%
Escherichia coli [5]
  Activity: 100%

## FC(F)(F)c1cccc(N=C=S)c1
[8]
  IC50: 53 µM
[6]
  IC50: 28 µM
Escherichia coli [1]
  Activity: 99%
[2]
  Activity: 97%
[3]
  Activity: 100%
[4]
  Activity: 87%
Staphylococcus aureus
  Activity: 9%
Escherichia coli [5]
  Activity: 3%

## O=C(CCl)c1ccccc1 [PHENACYL CHLORIDE]
[8]
  IC50: 3.02 µM
[6]
  IC50: 2.25 µM
Escherichia coli [1]
  Activity: 93%
[2]
  Activity: 34%
[3]
  Activity: 63%
[4]
  Activity: 86%
Staphylococcus aureus
  Activity: 7%
Escherichia coli [5]
  Activity: 3%

## C=CC(=O)N1CCC(Cc2ccccc2)CC1
[10]
  Stabilty: Unstable

## C[C@@H]1O[C@@H]1P(=O)(O)O
Escherichia coli [11]
  Activity: 3%

## O=C1C=CC(=O)N1C1CCCCC1
[8]
  IC50: 0.652 µM
[6]
  IC50: 0.554 µM
Escherichia coli [1]
  Activity: 100%
[2]
  Activity: 89%
[3]
  Activity: 96%
[4]
  Activity: 96%
Staphylococcus aureus
  Activity: 0.3%
Escherichia coli [5]
  Activity: 1%
Escherichia coli [11]
  Activity: 85%

## C/C=N/Nc1cc2ccccc2cn1
Escherichia coli [1]
  Activity: 100%
[2]
  Activity: 100%
[3]
  Activity: 100%
[4]
  Activity: 79%
Staphylococcus aureus
  Activity: 54%
Escherichia coli [5]
  Activity: 99%

## Cc1ccc(S)cc1
[8]
  IC50: 7.83 µM
[6]
  IC50: 1.25 µM
Escherichia coli [1]
  Activity: 94%
[2]
  Activity: 67%
[3]
  Activity: 100%
[4]
  Activity: 100%
Staphylococcus aureus
  Activity: 23%
Escherichia coli [5]
  Activity: 6%

## S=C=NCc1ccccc1 [BENZYL ISOTHIOCYANATE]
[6]
  IC50: 3.7 µM
Escherichia coli [1]
  Activity: 100%
[2]
  Activity: 18%
[3]
  Activity: 75%
[4]
  Activity: 22%
Staphylococcus aureus
  Activity: 41%
Escherichia coli [5]
  Activity: 3%

## S=C=Nc1ccccc1 [PHENYLISOTHIOCYANATE]
[6]
  IC50: 90 µM
Escherichia coli [1]
  Activity: 91%
[2]
  Activity: 98%
[3]
  Activity: 100%
[4]
  Activity: 67%
Staphylococcus aureus
  Activity: 75%
Escherichia coli [5]
  Activity: 53%

## C/C=C/C(=O)OC
[6]
  IC50: 227 µM
Escherichia coli [1]
  Activity: 96%
[2]
  Activity: 97%
[3]
  Activity: 100%
[4]
  Activity: 84%
Staphylococcus aureus
  Activity: 66%
Escherichia coli [5]
  Activity: 41%

Reference: ChEMBL document CHEMBL4680109, “A road map for prioritizing warheads for cysteine targeting covalent inhibitors” (Eur J Med Chem, 2018)
